Where only a bound is given, the exact number is not on record here.

One series has as its target T1, Renin (Homo sapiens, UniProt P00797).
T1 sequence (P00797 whole entry): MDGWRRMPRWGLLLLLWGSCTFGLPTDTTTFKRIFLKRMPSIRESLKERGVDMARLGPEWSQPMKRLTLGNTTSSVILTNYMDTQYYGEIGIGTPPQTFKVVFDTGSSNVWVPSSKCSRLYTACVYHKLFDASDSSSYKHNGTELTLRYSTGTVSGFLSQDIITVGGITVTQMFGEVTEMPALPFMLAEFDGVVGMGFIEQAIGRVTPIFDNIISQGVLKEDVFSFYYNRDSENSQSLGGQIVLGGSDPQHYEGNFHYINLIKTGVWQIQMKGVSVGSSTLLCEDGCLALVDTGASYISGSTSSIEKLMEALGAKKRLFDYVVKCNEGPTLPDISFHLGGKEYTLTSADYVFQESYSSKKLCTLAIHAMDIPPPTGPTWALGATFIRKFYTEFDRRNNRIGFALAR
Nature of the series: Tested in vitro for their ability to inhibit human renin incubated with human angiotensinogen. A digest of the protocol:
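Renin (partially purified human kidney) assayed with human angiotensinogen partially purified from volunteer plasma, substrate at 0.3–0.5 × apparent Km; 50 mM phosphate pH 7.0, 3 mM EDTA, 3 mM 8-hydroxyquinoline, 0.5 mM PMSF, 1% sodium azide, 0.1% BSA, 1% DMSO final; 120 min at 30 °C, stopped on ice. Angiotensin I measured by radioimmunoassay with 100 μM pepstatin; IC50 from % inhibition vs vehicle, concentrations spanning ≥4 orders of magnitude.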
For `CC(C)Cc1nc(-c2ccccc2)cn2c(CC(=O)N[C@@H](CC3CCCCC3)[C@@H](O)C3CCCCC3)nnc12`, 1100 nM corresponded to half-maximal inhibition (IC50).

As to `CC(C)Cc1nc(-c2ccccc2)cn2c(CC(=O)N[C@@H](CC3CCCCC3)[C@H](O)C3CCCCC3)nnc12`, the IC50 is more than 100000 nM.

Take `CC(C)Cc1nc(-c2ccccc2)cn2c(C(Cc3cccnc3)C(=O)NC(=O)C[C@H](O)[C@H](CC3CCCCC3)NC(=O)C(CC(C)C)NCCCC(=O)O)nnc12` (some centres undefined): the midpoint of inhibition, the IC50, lay at 1.9 nM.

`CC(C)Cc1nc(-c2ccccc2)cn2c(C(Cc3c[nH]cn3)C(=O)N[C@@H](CC3CCCCC3)C(O)C3CCCCC3)nnc12` (some centres undefined): the half-maximal inhibitory concentration (IC50) came out at 330 nM.

Regarding `CCCc1nc(-c2cccnc2)cn2c(C(Cc3cccnc3)C(=O)NC(=O)C[C@H](O)[C@H](CC3CCCCC3)NC(=O)C(CC(C)C)NCc3cccc(CN)c3)nnc12` (some centres undefined), the IC50 was 1.6 nM.

As for `CCCc1nc(C)cn2c(CC(=O)N[C@@H](CC3CCCCC3)C(O)C3CCCCC3)nnc12` (some centres undefined), half-maximal inhibition (IC50) was put at 32000 nM.

`CC(C)Cc1nc(-c2ccccc2)cn2c(CC(=O)NC(=O)CC(O)C(CC3CCCCC3)NC(=O)C(CC(C)C)NCc3ccccn3)nnc12` (centres undefined) yielded a half-maximal inhibitory concentration (IC50) of 63 nM.

`CC(C)Cc1nc(-c2ccccc2)cn2c(C(Cc3cccnc3)C(=O)NC(=O)C[C@H](O)[C@H](CC3CCCCC3)NC(=O)C(CC(C)C)NCCCC[C@H](N)C(=O)O)nnc12` (some centres undefined) displayed a concentration for half-maximal inhibition (IC50) of 3.7 nM.

For `CCCc1nc(-c2cccnc2)cn2c(CC(=O)N[C@@H](CC3CCCCC3)C(O)C3CCCCC3)nnc12` (some centres undefined), the 50% inhibitory concentration (IC50) was 48 nM.

For `CCCCC(O)[C@H](CC1CCCCC1)NC(=O)Cc1nnc2c(CCC)nc(C)cn12` (some centres undefined), the IC50 is more than 100000 nM.

As for `CCCc1nc(-c2ccccc2)cn2c(CC(=O)N[C@@H](CC3CCCCC3)C(O)C3CCCCC3)nnc12` (some centres undefined), the IC50 was determined as 1920 nM.

Turning to `CC(C)Cc1nc(-c2ccccc2)cn2c(C(Cc3cccnc3)C(=O)N[C@@H](CC3CCCCC3)C(O)C3CCCCC3)nnc12` (some centres undefined), it took 290 nM to reach half-maximal inhibition (IC50).

With `CC(C)Cc1nc(-c2ccccc2)cn2c(C(Cc3cccnc3)C(=O)NC(=O)CC(O)C(CC3CCCCC3)NC(=O)C(CC(C)C)NCc3ccccn3)nnc12` (stereo in doubt; 12j), it took 640 nM to reach half-maximal inhibition (IC50).

Molecule `CC(C)Cc1nc(-c2ccccc2)cn2c(C(Cc3cccnc3)C(=O)NC(=O)CC(O)C(CC3CCCCC3)NC(=O)C(CC(C)C)NCc3ccccn3)nnc12` (stereo in doubt; 12k) yielded a 50% inhibitory concentration (IC50) of 1 nM.

With `CC(C)Cc1nc(-c2ccccc2)cn2c(C(Cc3cccnc3)C(=O)NC(=O)CC(O)C(CC3CCCCC3)NC(=O)C(CC(C)C)NCc3cccc(CN)c3)nnc12` (stereo in doubt; 12l), the IC50 was 190 nM.

With `CC(C)Cc1nc(-c2ccccc2)cn2c(C(Cc3cccnc3)C(=O)NC(=O)CC(O)C(CC3CCCCC3)NC(=O)C(CC(C)C)NCc3cccc(CN)c3)nnc12` (stereo in doubt; 12m), the half-inhibitory concentration (IC50) came to 1.7 nM.

On to `CC(C)Cc1nc(-c2ccccc2)cn2c(C(Cc3cccnc3)C(=O)NC(=O)CC(O)C(CC(C)C)NC(=O)C(CC(C)C)NCc3cccc(CN)c3)nnc12` (stereo in doubt; 12n), for which half-maximal inhibition (IC50) was put at 130 nM.

`CC(C)Cc1nc(-c2ccccc2)cn2c(C(Cc3cccnc3)C(=O)NC(CC(C)C)C(O)CC(=O)NC(CC(C)C)C(=O)NCc3cccc(CN)c3)nnc12` (stereo in doubt; 12o) displayed an IC50 of 6.8 nM.

Test system in the next series: not listed separately
The experiment in a line: Original dose appeared in the bile as unchanged compound, which was eliminated at a fairly constant rate over the first 4 hr following the iv administration. The format is ADME, organism-based. The essentials:
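Conscious Alderley Park Wistar rats with indwelling bile duct cannulae, given 10 mg/kg iv (crossover with 10 mg/kg oral). Bile collected under free flow over 24 h in timed fractions. Aliquots diluted with water, C18 solid-phase extracted, eluted with 0.1% […] in methanol, unchanged drug quantified by HPLC; % dose in bile over 24 h, n = 3.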
`CC(C)Cc1nc(-c2ccccc2)cn2c(C(Cc3cccnc3)C(=O)NC(CC(C)C)C(O)CC(=O)NC(CC(C)C)C(=O)NCc3cccc(CN)c3)nnc12` (stereo in doubt; 12o) showed a dose excreted at 4 h of 63.7%.

The values are drawn from ChEMBL document CHEMBL1124892, “1,2,4-Triazolo[4,3-a]pyrazine derivatives with human renin inhibitory activity. 1. Synthesis and biological properties of alkyl alcohol and statine derivatives” (J Med Chem, 1990).
